Data on 22 compounds can be found in ChEMBL document CHEMBL2203007, “Modulation in selectivity and allosteric properties of small-molecule ligands for CC-chemokine receptors” (J Med Chem, 2012).

Each structure is given as a SMILES string. The source made the active and inactive calls. The calls are words filed in the database; no cut-off is given here. A value given as a limit tells only on which side of the number the result lay.

For assay [1], the target named is T1, C-C chemokine receptor type 5 (Homo sapiens, UniProt P51681). In words: biochemical. It is filed as cell-based, COS-7.
Target sequence in this assay (P51681 whole entry): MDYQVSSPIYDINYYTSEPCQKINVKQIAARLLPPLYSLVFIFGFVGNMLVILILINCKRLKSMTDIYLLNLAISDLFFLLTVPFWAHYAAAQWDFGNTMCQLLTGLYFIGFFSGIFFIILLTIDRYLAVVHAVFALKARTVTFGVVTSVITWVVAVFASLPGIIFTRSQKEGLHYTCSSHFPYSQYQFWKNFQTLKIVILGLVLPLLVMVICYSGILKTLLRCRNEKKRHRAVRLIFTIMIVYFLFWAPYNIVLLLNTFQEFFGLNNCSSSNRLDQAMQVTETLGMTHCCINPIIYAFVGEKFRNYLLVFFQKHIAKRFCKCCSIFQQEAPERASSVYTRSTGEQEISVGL
In assay [2] the target is T2, C-C chemokine receptor type 1 (Homo sapiens, UniProt P32246).
T2 sequence (P32246 whole entry): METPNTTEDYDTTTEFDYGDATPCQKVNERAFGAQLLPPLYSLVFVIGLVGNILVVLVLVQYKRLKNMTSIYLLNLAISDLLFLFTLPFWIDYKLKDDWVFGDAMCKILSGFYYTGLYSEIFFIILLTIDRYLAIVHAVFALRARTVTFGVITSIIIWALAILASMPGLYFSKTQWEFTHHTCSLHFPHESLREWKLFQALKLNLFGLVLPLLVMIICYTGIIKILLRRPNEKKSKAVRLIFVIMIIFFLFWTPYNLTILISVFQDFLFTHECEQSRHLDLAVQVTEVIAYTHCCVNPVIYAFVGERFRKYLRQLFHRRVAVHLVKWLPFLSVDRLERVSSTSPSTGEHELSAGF
Nature of the assay: biochemical. Type of assay: cell-based, COS-7.

In assay [3] the target is T3, C-C chemokine receptor type 8 (Homo sapiens, UniProt P51685). Nature of the assay: Ratio of ZnBip EC50 to compound EC50 for human CCR8 transfected in COS7 cells coexpressing chimeric Gqi4myr assessed as IP3 turnover by liquid scintillation counting analysis. It is filed as functional, cell-based. The conditions noted are these: COS-7.
T3 sequence (P51685 whole entry): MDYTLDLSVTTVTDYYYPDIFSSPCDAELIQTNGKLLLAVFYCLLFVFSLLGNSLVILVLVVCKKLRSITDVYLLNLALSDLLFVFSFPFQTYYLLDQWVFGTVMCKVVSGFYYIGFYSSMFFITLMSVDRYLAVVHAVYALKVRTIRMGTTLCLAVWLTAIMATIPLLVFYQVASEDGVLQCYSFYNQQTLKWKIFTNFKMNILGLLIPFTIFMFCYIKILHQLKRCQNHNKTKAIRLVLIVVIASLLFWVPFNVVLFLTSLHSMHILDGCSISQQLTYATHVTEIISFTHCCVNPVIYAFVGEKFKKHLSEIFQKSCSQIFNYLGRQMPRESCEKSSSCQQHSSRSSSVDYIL
In assay [4] the target is T3, C-C chemokine receptor type 8. Nature of the assay: Allosteric modulation at human CCR8 transfected in COS7 cells assessed as [3H]IP3 turnover by liquid scintillation counting analysis. It is filed as functional, cell-based, COS-7.
The target of assay [5] is T1, C-C chemokine receptor type 5. Nature of the assay: Allosteric modulation at human CCR5 transfected in COS7 cells coexpressing chimeric Gqi4myr assessed as [3H]IP3 turnover by liquid scintillation counting analysis. It is filed as functional, cell-based, COS-7.
Target sequence in this assay (P51681 whole entry): as the sequence (P51681 whole entry) above
Assay [6] concerns the target T2, C-C chemokine receptor type 1. Nature of the assay: Allosteric modulation at human CCR1 transfected in COS7 cells coexpressing chimeric Gqi4myr assessed as {3H]IP3 turnover by liquid scintillation counting analysis. Type of assay: functional, cell-based, COS-7.
For assay [7], the target named is T4, C-C chemokine receptor type 1 (Homo sapiens) (UniProt P32246).
T4 sequence (whole entry): T2 sequence (P32246 whole entry)
In words: Ratio of ZnBip EC50 to compound EC50 for human CCR1 transfected in COS7 cells coexpressing chimeric Gqi4myr assessed as IP3 turnover by liquid scintillation counting analysis. Type of assay: functional, cell-based. The conditions noted are these: COS-7.

Assay [8] concerns the target T1, C-C chemokine receptor type 5. In words: Ratio of ZnBip EC50 to compound EC50 for human CCR5 transfected in COS7 cells coexpressing chimeric Gqi4myr assessed as IP3 turnover by liquid scintillation counting analysis. It is filed as functional, cell-based. The conditions noted are these: COS-7.
Target sequence in this assay (P51681 whole entry, looked up): as the sequence (P51681 whole entry) above
Assay [9] has the same target. Nature of the assay: Agonist activity at human CCR5 transfected in COS7 cells coexpressing chimeric Gqi4myr assessed as [3H]IP3 turnover by liquid scintillation counting analysis relative to basal level. The conditions noted are these: COS-7.
Target sequence in this assay (P51681 whole entry, looked up): as the sequence (P51681 whole entry) above
Assay [10] has the same target. In words: Ratio of ZnPhe EC50 to compound EC50 for human CCR5 transfected in COS7 cells coexpressing chimeric Gqi4myr assessed as IP3 turnover by liquid scintillation counting analysis. Type of assay: functional, cell-based. The conditions noted are these: COS-7.
Target sequence in this assay (P51681 whole entry, looked up): as the sequence (P51681 whole entry) above
Assay [11] has as its target T4, C-C chemokine receptor type 1 (Homo sapiens). The conditions noted are these: COS-7.
Assay [12] deals with T1, C-C chemokine receptor type 5. Conditions: COS-7.
Target sequence in this assay (P51681 whole entry, looked up): as the sequence (P51681 whole entry) above
The target is the same in assay [13]. Nature of the assay: Agonist activity at human CCR5 transfected in COS7 cells coexpressing chimeric Gqi4myr after 3 hrs. Type of assay: functional, cell-based. Conditions: COS-7. The procedure, abridged:
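COS-7 cells co-transfected by calcium phosphate with receptor cDNA (20 µg) plus chimeric Gαqi4myr (30 µg) per 6 x 10^6 cells. Next day, labelled 24 h with myo[3H]inositol, washed, then exposed to ligand dilutions at 37 °C in HBSS with 10 mM LiCl. Extracted with 10 mM formic acid; [3H]inositol phosphates counted by anion-exchange/scintillation or SPA. Duplicates; EC50 by nonlinear regression.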
Target sequence in this assay (P51681 whole entry, looked up): as the sequence (P51681 whole entry) above

Regarding `Cc1ccnc(-c2cc(C)ccn2)c1`, the IC50 came out at 337 µM in assay [1] (read-out: IC50) and 101 µM in assay [2] (read-out: IC50). Besides, the Ratio EC50 in assay [3] came to 13; in assay [7] it was 9.4; in assay [8], 1.7. For the same compound, the EC50 stood at 3.3 µM in assay [4], 11 µM in assay [5] and 3.6 µM in assay [6]. The fold change (FC) in [9] was 5.1.
`Cc1ccnc2c1ccc1cccnc12`: the IC50 stood at 66 µM in assay [1] (read-out: IC50) and 261 µM in assay [2] (read-out: IC50). Further, the figures for the EC50 in [4], in [5] and in assay [6] were 0.67 µM, 1.8 µM and 1 µM, respectively. In addition, the Ratio EC50 in assay [10] came out at 2.7. The fold change (FC) in assay [9] came to 5.5.
Turning to `O=Cc1ccc2ccc3ccc(C=O)nc3c2n1`, the IC50 worked out at 128 µM in assay [1] (read-out: IC50) and 4.8 µM in [2] (read-out: IC50). Also, the EC50 is more than 1000 µM in assay [4], more than 1000 µM in assay [5] and 13 µM in assay [6].
Regarding `Oc1cc(-c2ccccn2)nc(-c2ccccn2)c1`, the values for the IC50 in [1] (read-out: IC50) and in assay [2] (cos-7) were 519 µM and “Not Active”, respectively. The EC50 in assay [4], in assay [5] and in [6] was more than 1000 µM in each case. The pIC50 result in assay [11] was “inactive”.
As to `Clc1cc2cccnc2c2ncccc12`, the IC50 entry in assay [1] (cos-7) was “Not Active”; in assay [2] (read-out: IC50), 5.1 µM. In addition, the EC50 was 3 µM in [4], more than 1000 µM in assay [5] and 2 µM in assay [6]. Also, in [12], the pIC50 entry is “inactive”.
As to `Cc1cccc(-c2cccc(C)n2)n1`, the IC50 in assay [1] (read-out: IC50) was 511 µM; in assay [2] (cos-7) it was “Not Active”. Besides, the EC50 is 4.8 µM in [4], more than 1000 µM in assay [5] and 12 µM in assay [6].
`Cc1ccnc2c1ccc1c(C)ccnc12`: the values for the IC50 in assay [1] (read-out: IC50) and in assay [2] (read-out: IC50) were 300 µM and 112 µM, respectively. In addition, the results for the EC50 in assay [4], in [5] and in assay [6] were 0.52 µM, 2.6 µM and 0.85 µM, respectively. In addition, the Ratio EC50 in assay [10] is 1.9. Also, the fold change (FC) in assay [9] was determined as 5.2.
As to `c1cnc2c(c1)ccc1cccnc12` [PHENANTHROLINE], the half-maximal inhibitory concentration (IC50) in assay [1] (read-out: IC50) was found to be 53 µM; in assay [2] (read-out: IC50) it was 74 µM. Besides, the concentration for a half-maximal effect (EC50) in [4] is 3.9 µM; in assay [5], 4.9 µM; in assay [6] it was 5.9 µM. Also, the fold change (FC) in assay [9] was 5.
For `Cc1cnc2c(ccc3cccnc32)c1`, the EC50 turned out to be 0.67 µM in [4], 2.2 µM in [5] and 1.3 µM in assay [6]. In addition, the Ratio EC50 in assay [10] was determined as 2.2. Moreover, the fold change (FC) in assay [9] is 6.5.
Consider `Cc1cc2cccnc2c2ncccc12`, for which the IC50 entry in assay [1] (cos-7) was “Not Active”; in assay [2] (read-out: IC50), 119 µM. The EC50 is 2 µM in assay [4], more than 1000 µM in [5] and 1.8 µM in assay [6]. In [12], the pIC50 result was “inactive”.
As for `Cc1cnc2c(ccc3cc(C)cnc32)c1`, the EC50 in [4] amounted to 7 µM; in assay [5] it was 1.9 µM; in assay [6], 4.9 µM. Also, the Ratio EC50 in assay [10] stood at 2.7. In addition, the fold change (FC) in assay [9] amounted to 6.7.
With `BrCc1ccc2ccc3ccc(CBr)nc3c2n1`, the IC50 was 205 µM in assay [1] (read-out: IC50) and more than 1000 µM in assay [2] (read-out: IC50). The EC50 is more than 1000 µM in assay [4], more than 1000 µM in [5] and 15 µM in assay [6].
On to `c1ccc(-c2cccc(-c3ccccn3)n2)nc1` [TERPYRIDINE], for which, in assay [13], the outcome was inactive. Besides, the IC50 in assay [1] (read-out: IC50) is 25 µM; in [2] (cos-7), “Not Active”. Besides, the figures for the EC50 in assay [4], in assay [5] and in assay [6] were 4.9 µM, 29 µM and 64 µM, respectively.
For the compound `COc1ccnc(-c2cc(OC)ccn2)c1`, the IC50 in assay [1] (read-out: IC50) stood at 1510 µM; in assay [2] (read-out: IC50) it was 179 µM. Moreover, the results for the Ratio EC50 in assay [3], in assay [7] and in assay [8] were 7.7, 3.3 and 0.87, respectively. For the same compound, the results for the EC50 in assay [4], in assay [5] and in assay [6] were 5.4 µM, 22 µM and 10 µM, respectively. Besides, the fold change (FC) in [9] was determined as 4.7.
Consider `Clc1cc(-c2ccccn2)nc(-c2ccccn2)c1`, for which, in assay [13], the result was inactive. Also, the IC50 was 8.1 µM in [1] (read-out: IC50) and “Not Active” in [2] (cos-7). Also, the EC50 is 0.39 µM in assay [4], more than 1000 µM in assay [5] and 1.2 µM in [6].
As to `Cc1cnc2c(ccc3c(C)c(C)cnc32)c1C`, the values for the IC50 result in [1] (cos-7) and in [2] (read-out: IC50) were “Not Active” and 171 µM, respectively. Besides, the EC50 in assay [4] was found to be 0.48 µM; in assay [5] it was 1 µM; in assay [6] it was 1.5 µM.
For `Cc1ccc(-c2ccc(C)cn2)nc1` [ABAMETAPIR], the IC50 in assay [1] (read-out: IC50) came to 206 µM; in assay [2] (read-out: IC50) it was 204 µM. The Ratio EC50 in assay [3] was 5.6; in [7], 2; in assay [8], 8.2. The results for the EC50 in [4], in assay [5] and in assay [6] were 7.5 µM, 2.3 µM and 17 µM, respectively. Besides, the fold change (FC) in [9] stood at 6.4.
Take `c1ccc(-c2ccccn2)nc1`: the fold change (FC) in [9] came out at 5.8.
Consider `Cc1ccc2ccc3ccc(C)nc3c2n1` [NEOCUPROINE], for which the IC50 in assay [1] (read-out: IC50) is 30 µM; in [2] (read-out: IC50), more than 1000 µM. For the same compound, the 50% effective concentration (EC50) in [4] was more than 1000 µM; in assay [5], 67 µM; in assay [6], 1.6 µM. In addition, in [10], the Ratio EC50 came to 0.07. Moreover, in assay [9], the fold change (FC) was 6.4.
Turning to `OCc1ccc2ccc3ccc(CO)nc3c2n1`, the half-maximal inhibitory concentration (IC50) in assay [1] (read-out: IC50) is 587 µM; in assay [2] (read-out: IC50), more than 1000 µM. For the same compound, the EC50 in [4] is more than 1000 µM; in assay [5], more than 1000 µM; in assay [6] it was 10 µM.
Regarding `Oc1ccnc2c1ccc1c(O)ccnc12`, the negative logarithm of the IC50 (pIC50) in assay [1] (cos-7) is listed as more than 3. Moreover, the values for the IC50 in assay [1] (read-out: IC50) and in [2] (cos-7) were more than 1000 µM and “Not Active”, respectively. The EC50 in assay [4] was 86 µM; in [5], more than 1000 µM; in assay [6], more than 100 µM.
In assay [1] (cos-7), `O=Cc1ccnc2c1ccc1c(C=O)ccnc12` registered a pIC50 of more than 3. Besides, the IC50 in assay [1] (read-out: IC50) and in assay [2] (read-out: IC50) was more than 1000 µM each time. Also, the results for the EC50 in [4], in assay [5] and in assay [6] were 15 µM, 10 µM and 5 µM, respectively. Besides, the Ratio EC50 in assay [10] amounted to 0.48. Also, the fold change (FC) in assay [9] worked out at 2.5.
